Values after ≈ are worked out from the molar mass of the structure shown.
Experiments:
Type in all cases: functional
[1] = Antioxidant activity assessed as nitric oxide radical scavenging activity after 150 mins
Outline: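 10 mM sodium nitroprusside (4 mL), PBS pH 7.4 (1 mL) and sample or ascorbic acid in DMSO (1 mL, 12.5–100 µg/mL), incubated 150 min at 25 °C. Nitrite detected with sulphanilic acid (5 min) then naphthylethylenediamine (30 min, diffused light). Read at […]. Triplicate. % inhibition = [1 − (Vt/Vc)] × 100. IC50 derived from it.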

[2] = Antioxidant activity assessed as hydrogen peroxide scavenging activity after 10 mins
Outline: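 H2O2 (20 mM) in PBS pH 7.4. 1 mL of sample or ascorbic acid in methanol (12.5–100 µg/mL) added to 2 mL H2O2 solution. A230 read after 10 min. % inhibition = [1 − (Vt/Vc)] × 100. Triplicate, averaged. IC50 derived from % inhibition across concentrations.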

[3] = Antioxidant activity assessed as inhibition of lipid peroxidation using egg lecithin liposomes incubated for 1 hr
Outline: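 Egg lecithin (3 mg/mL, phosphate buffer pH 7.4) sonicated 10 min to form liposomes. Sample or ascorbic acid (12.5–100 µg/mL) added. Peroxidation induced with FeCl3 and L-ascorbic acid, 1 h at 37 °C. Stopped with HCl/TCA/TBA/BHA, boiled 15 min, centrifuged, supernatant read at 532 nm. Triplicate. % inhibition vs control. IC50 derived.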

[4] = Antioxidant activity assessed as potassium ferricyanide ion reducing power after 20 mins
Outline: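 Oyaizu method. Samples or ascorbic acid in DMF (12.5–100 µg/mL) mixed with 0.2 M phosphate buffer pH 6.6 and 1% potassium ferricyanide, 20 min at 50 °C. 10% TCA added, centrifuged. Supernatant mixed with water and 0.1% FeCl3, read at 700 nm. % = [(Vt/Vc) − 1] × 100. IC50 derived.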

[5] = Antiinflammatory activity assessed as inhibition of albumin denaturation at 100 ug/ml by UV-visible spectrophotometry
Outline: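 Compounds dissolved in minimal DMF, diluted in PBS pH 7.4 (final DMF <2.5%). 1 mL test solution (100 µg/mL) plus 1 mL 1% albumin in PBS, 15 min at 27 ± 1 °C, then heated 10 min at 60 ± 1 °C. After cooling, turbidity read at 660 nm. % inhibition = [(Vt/Vc) − 1] × 100 against a no-drug control. Triplicate, averaged. Diclofenac standard.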

Metaphire posthuma [6] = experiment: Anthelmintic activity against Pheretima posthuma assessed as time taken for complete parasite paralysis at 0.1% w/v
Outline: (§1)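 Earthworms (Pheretima posthuma) exposed to test solutions at 0.1, 0.2 and 0.5% w/v; time in minutes to complete paralysis (worms motionless) recorded. Albendazole as standard. Mean of three determinations ± S.D.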

Metaphire posthuma [7] = experiment: Anthelmintic activity against Pheretima posthuma assessed as time taken for complete parasite paralysis at 0.2% w/v; outline: as §1
Metaphire posthuma [8] = experiment: Anthelmintic activity against Pheretima posthuma assessed as time taken for complete parasite paralysis at 0.5% w/v; outline: as §1
Metaphire posthuma [9] = experiment: Anthelmintic activity against Pheretima posthuma assessed as time taken for parasite death at 0.1% w/v
Outline: (§2)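 Earthworms (Pheretima posthuma, spelled Perituma posthuma in text) exposed to test compounds at 0.1, 0.2 and 0.5% w/v. Albendazole served as standard, with an untreated control. Paralysis was recorded as the time until worms became motionless, then time to death was recorded, in minutes. Each value is the mean of three determinations with S.D.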

Metaphire posthuma [10] = experiment: Anthelmintic activity against Pheretima posthuma assessed as time taken for parasite death at 0.2% w/v; outline: as §2
Metaphire posthuma [11] = experiment: Anthelmintic activity against Pheretima posthuma assessed as time taken for parasite death at 0.5% w/v; outline: as §2
Escherichia coli [12] = experiment: Antimicrobial activity against Escherichia coli at 25 ug/ml by agar plate diffusion technique; conditions: read-out: IZ
Outline: (§3)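 Agar plate diffusion against E. coli, P. aeruginosa, S. aureus and B. subtilis, with compounds at 25, 50 and 100 µg/mL. Streptomycin as standard.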

Escherichia coli [13] = experiment: Antimicrobial activity against Escherichia coli at 50 ug/ml by agar plate diffusion technique; conditions: read-out: IZ; outline: as §3
Escherichia coli [14] = experiment: Antimicrobial activity against Escherichia coli at 100 ug/ml by agar plate diffusion technique; conditions: read-out: IZ; outline: as §3
Pseudomonas aeruginosa [15] = experiment: Antimicrobial activity against Pseudomonas aeruginosa at 25 ug/ml by agar plate diffusion technique; conditions: read-out: IZ; outline: as §3
Pseudomonas aeruginosa [16] = experiment: Antimicrobial activity against Pseudomonas aeruginosa at 50 ug/ml by agar plate diffusion technique; conditions: read-out: IZ; outline: as §3
Pseudomonas aeruginosa [17] = experiment: Antimicrobial activity against Pseudomonas aeruginosa at 100 ug/ml by agar plate diffusion technique; conditions: read-out: IZ; outline: as §3
Bacillus subtilis [18] = experiment: Antimicrobial activity against Bacillus subtilis at 25 ug/ml by agar plate diffusion technique; conditions: read-out: IZ; outline: as §3
Bacillus subtilis [19] = experiment: Antimicrobial activity against Bacillus subtilis at 50 ug/ml by agar plate diffusion technique; conditions: read-out: IZ; outline: as §3
Bacillus subtilis [20] = experiment: Antimicrobial activity against Bacillus subtilis at 100 ug/ml by agar plate diffusion technique; conditions: read-out: IZ; outline: as §3
Staphylococcus aureus [21] = experiment: Antimicrobial activity against Staphylococcus aureus at 25 ug/ml by agar plate diffusion technique; conditions: read-out: IZ; outline: as §3
Staphylococcus aureus [22] = experiment: Antimicrobial activity against Staphylococcus aureus at 50 ug/ml by agar plate diffusion technique; conditions: read-out: IZ; outline: as §3
Staphylococcus aureus [23] = experiment: Antimicrobial activity against Staphylococcus aureus at 100 ug/ml by agar plate diffusion technique; conditions: read-out: IZ; outline: as §3
Candida albicans [24] = experiment: Antimicrobial activity against Candida albicans at 25 ug/ml by paper disc method; conditions: read-out: IZ
Outline: (§4)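 Paper disc method against A. niger and C. albicans, with compounds at 25, 50 and 100 µg/mL. Amphotericin-B as standard.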

Candida albicans [25] = experiment: Antimicrobial activity against Candida albicans at 50 ug/ml by paper disc method; conditions: read-out: IZ; outline: as §4
Candida albicans [26] = experiment: Antimicrobial activity against Candida albicans at 100 ug/ml by paper disc method; conditions: read-out: IZ; outline: as §4
Aspergillus niger [27] = experiment: Antimicrobial activity against Aspergillus niger at 25 ug/ml by paper disc method; conditions: read-out: IZ; outline: as §4
Aspergillus niger [28] = experiment: Antimicrobial activity against Aspergillus niger at 50 ug/ml by paper disc method; conditions: read-out: IZ; outline: as §4
Aspergillus niger [29] = experiment: Antimicrobial activity against Aspergillus niger at 100 ug/ml by paper disc method; conditions: read-out: IZ; outline: as §4

SMILES: CSc1nc(-c2cccc(O)c2O)c(C#N)c(=O)n1C
- IC50 [1]: 53 µg/mL (≈ 183 µM)
- IC50 [2]: 37 µg/mL (≈ 128 µM)
- IC50 [3]: 41 µg/mL (≈ 142 µM)
- IC50 [4]: 48 µg/mL (≈ 166 µM)
- inhibition [5]: 44.1%
- Time (Metaphire posthuma [6]): 58.04 min
- Time (Metaphire posthuma [7]): 62.28 min
- Time (Metaphire posthuma [8]): 50.1 min
- Time (Metaphire posthuma [9]): 65.29 min
- Time (Metaphire posthuma [10]): 65.5 min
- Time (Metaphire posthuma [11]): 61.02 min
- zone of inhibition at 25 µg/mL (Escherichia coli [12]): 7.28 mm
- zone of inhibition at 50 µg/mL (Escherichia coli [13]): 8.78 mm
- zone of inhibition at 100 µg/mL (Escherichia coli [14]): 10.4 mm
- zone of inhibition at 25 µg/mL (Pseudomonas aeruginosa [15]): 7.67 mm
- zone of inhibition at 50 µg/mL (Pseudomonas aeruginosa [16]): 8.12 mm
- zone of inhibition at 100 µg/mL (Pseudomonas aeruginosa [17]): 12.7 mm
- zone of inhibition at 25 µg/mL (Bacillus subtilis [18]): 13 mm
- zone of inhibition at 50 µg/mL (Bacillus subtilis [19]): 15.8 mm
- zone of inhibition at 100 µg/mL (Bacillus subtilis [20]): 24.4 mm
- zone of inhibition at 25 µg/mL (Staphylococcus aureus [21]): 8.7 mm
- zone of inhibition at 50 µg/mL (Staphylococcus aureus [22]): 10.6 mm
- zone of inhibition at 100 µg/mL (Staphylococcus aureus [23]): 13.6 mm
- zone of inhibition at 25 µg/mL (Candida albicans [24]): 9.48 mm
- zone of inhibition at 50 µg/mL (Candida albicans [25]): 13.9 mm
- zone of inhibition at 100 µg/mL (Candida albicans [26]): 21 mm
- zone of inhibition at 25 µg/mL (Aspergillus niger [27]): 8.4 mm
- zone of inhibition at 50 µg/mL (Aspergillus niger [28]): 10.8 mm
- zone of inhibition at 100 µg/mL (Aspergillus niger [29]): 17.1 mm

SMILES: CSc1nc(-c2ccccc2O)c(C#N)c(=O)n1C
- IC50 [1]: 58 µg/mL (≈ 212 µM)
- IC50 [2]: 39 µg/mL (≈ 143 µM)
- IC50 [3]: 44 µg/mL (≈ 161 µM)
- IC50 [4]: 52 µg/mL (≈ 190 µM)
- inhibition [5]: 51.9%
- Time (Metaphire posthuma [6]): 40.28 min
- Time (Metaphire posthuma [7]): 39.46 min
- Time (Metaphire posthuma [8]): 35.14 min
- Time (Metaphire posthuma [9]): 50.82 min
- Time (Metaphire posthuma [10]): 48.34 min
- Time (Metaphire posthuma [11]): 45.3 min
- zone of inhibition at 25 µg/mL (Escherichia coli [12]): 6.25 mm
- zone of inhibition at 50 µg/mL (Escherichia coli [13]): 9.16 mm
- zone of inhibition at 100 µg/mL (Escherichia coli [14]): 11.3 mm
- zone of inhibition at 25 µg/mL (Pseudomonas aeruginosa [15]): 6.36 mm
- zone of inhibition at 50 µg/mL (Pseudomonas aeruginosa [16]): 8.16 mm
- zone of inhibition at 100 µg/mL (Pseudomonas aeruginosa [17]): 10.8 mm
- zone of inhibition at 25 µg/mL (Bacillus subtilis [18]): 12.8 mm
- zone of inhibition at 50 µg/mL (Bacillus subtilis [19]): 16.9 mm
- zone of inhibition at 100 µg/mL (Bacillus subtilis [20]): 25.5 mm
- zone of inhibition at 25 µg/mL (Staphylococcus aureus [21]): 8.14 mm
- zone of inhibition at 50 µg/mL (Staphylococcus aureus [22]): 9.33 mm
- zone of inhibition at 100 µg/mL (Staphylococcus aureus [23]): 11.2 mm
- zone of inhibition at 25 µg/mL (Candida albicans [24]): 8.84 mm
- zone of inhibition at 50 µg/mL (Candida albicans [25]): 12.6 mm
- zone of inhibition at 100 µg/mL (Candida albicans [26]): 20 mm
- zone of inhibition at 25 µg/mL (Aspergillus niger [27]): 8 mm
- zone of inhibition at 50 µg/mL (Aspergillus niger [28]): 9.46 mm
- zone of inhibition at 100 µg/mL (Aspergillus niger [29]): 15.4 mm
